Hits are enriched below; roughly 1.3% of the tested compounds scored in any of these assays.
PP5 inh: blocks human protein phosphatase 5 activity | P53041 | purified PP5c, OMFP substrate fluorescence | inhibition, % at 6.7 µM | 320,000 tested, 0.18% active;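 active means inhibition above the campaign's mean inhibition across all tested compounds plus 3 SD, cut at about 9.5% in these data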;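 further: 0% = DMSO only and 100% = 100 µM cantharidin control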
PP1 inh: counter-screen for PP5 inhibitors: inhibitors of human PP1-alpha; inhibition, % at 6.7 µM; 320,000 tested, 0.9% active; purified PP1alpha, OMFP fluorescence; P62136; AID 2235;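 active means inhibition above the mean inhibition of all tested compounds plus 3 SD, computed separately for each screening campaign, cut at about 15% in these data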
Target sequence (P62136 whole entry, looked up): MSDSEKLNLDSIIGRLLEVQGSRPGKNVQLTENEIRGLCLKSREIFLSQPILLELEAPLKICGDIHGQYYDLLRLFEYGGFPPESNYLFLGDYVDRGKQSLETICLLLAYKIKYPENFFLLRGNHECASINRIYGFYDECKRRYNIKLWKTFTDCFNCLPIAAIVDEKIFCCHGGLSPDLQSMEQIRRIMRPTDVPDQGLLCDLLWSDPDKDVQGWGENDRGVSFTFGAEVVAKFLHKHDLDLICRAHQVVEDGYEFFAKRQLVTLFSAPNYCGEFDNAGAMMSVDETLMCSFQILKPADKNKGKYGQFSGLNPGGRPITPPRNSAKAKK
NR2E3 ag-1: NR2E3 (human) agonism; 320,000 tested, 0.12% active; GST-NR2E3/biotin-RetCOR TR-FRET, 1536-well; inhibition of corepressor binding, % at 4.78 µM;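 active means percent inhibition above the cutoff of mean plus 3 SD of all tested compounds, set per screening campaign, cut at about 20% in these data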;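 further: 0% = DMSO wells and 100% = biotin wells as full block of FRET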
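system = GST-tagged NR2E3 plus biotinylated RetCOR corepressor | input = 1.35 nM GST-NR2E3 | also added = 7 nM biotin-RetCOR | schedule = 5 h incubation at 4 °C | measured by = TR-FRET with europium anti-GST and streptavidin-D2, 340 nm excitation | read-out = percent loss of FRET ratio relative to control wells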
NR2E3 ag-2: human photoreceptor-specific nuclear receptor agonism; 360,000 tested, 0.35% active; inhibition of corepressor binding, % at 3.98 µM; CHO-S Gal4-NCOR/VP16-NR2E3 two-hybrid, luciferase; Q9Y5X4;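 active means inhibition above the mean of all tested compounds plus 3 SD, cut at about 70% in these data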;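 further: 0% = DMSO with NR2E3 transfected cells and 100% = cells lacking NR2E3 construct; higher means lower luciferase signal from less NR2E3 corepressor binding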
Numbers without * were called inactive; . = no result shown; ! = not confirmed by another sample.

SMILES | PP5 inh | PP1 inh | NR2E3 ag-1 | NR2E3 ag-2
CCN(CC(=O)Nc1cc(Cl)ccc1C)C(=O)c1nc2nc(C)cc(C)n2n1 | 2.3 | -3.3 | 4.2 | 4.3
COc1ccc(Cl)cc1Cn1c(C)c(C(=O)N(C)Cc2ccc(F)cc2)sc1=O | . | . | . | 39.3
Cc1ccc(CN2CC(C(=O)Nc3nnc(SCc4c(Cl)cccc4Cl)s3)CC2=O)cc1 (centres undefined) | 4.3 | 16.2* | -1.2 | -16.9
C=CCn1c2ccccc2c(=O)c2cc(C#Cc3ccsc3)ccc21 | 1.7 | 17.4* | 0.9 | .
COc1ccc(C2=Nn3c(nnc3-c3cccnc3)SC2)cc1 | . | . | . | 3.9
C#CCOCCOCCOCCNc1nc(N2CCOCC2)nc(N2CCN(C(=O)CCCCCCCCCCNC(=O)[C@H](CO)n3cc(CCCCCN)nn3)CC2)n1 | 0.2 | 4.2 | 2.1 | 21.9
C=CCn1c(C)cc(C(=O)CSc2nnc3n(CCC)c(=O)c4ccccc4n23)c1C | . | . | . | 2.4
Cc1ncoc1C(=O)NC1CCCc2c1cnn2-c1ccc(C(C)(C)C)cc1 (centres undefined) | . | . | . | 96.1*
N#CCC(=O)Nc1ccc(C(=O)OCC(=O)c2ccc3c(c2)NC(=O)CO3)cc1 | 2.1 | 15.6* | -45.1 | -14.4
O=c1[nH]c(C2CCN(S(=O)(=O)c3ccc4c(c3)OCCO4)CC2)nc2c1nnn2Cc1c(F)cccc1Cl | 4.3 | 16.9* | 2.2 | -19.1
Cc1cccc2c(N=NC(=O)c3ccc(NS(=O)(=O)c4cccs4)cc3)c(O)[nH]c12 | 2.5 | 16.3* | -4.4 | -6.8
O=C(NCC(c1ccco1)N1CCCC1)c1cc(S(=O)(=O)N2CCOCC2)ccc1Cl (centres undefined) | 0.9 | -3.8 | 1.8 | -7.0
Cc1ccc(S(=O)(=O)N2[C@@H](c3ccccc3)C(C(=O)O)=CC[C@H]2c2ccc(C(C)C)cc2)cc1 | 4.4 | 15.4* | 1.9 | 2.6
O=C1C2N=NN(CC(=O)N3N=C(c4ccccc4)CC3c3ccc([N+](=O)[O-])cc3)C2C(=O)N1c1ccccc1 (centres undefined) | -0.2 | 16.4* | -2.7 | .
COc1ccc(C2C/C(=N\O)C(C)(C)O2)cc1 (centres undefined) | -0.6 | 17.1* | -1.9 | -2.0
COc1ccc(CNC(=O)Cc2nn(C)c(=O)c3ccccc23)cc1 | -3.0 | -0.3 | -3.8 | 101.6*
O=C1CC(=C2c3ccccc3-c3ccccc32)C(=O)N1CCN1CCN(c2cccc(Cl)c2)CC1 | 3.5 | 16.2* | 0.4 | -4.4
CC(/C=C1\SC(=S)N(NS(=O)(=O)c2ccc(C)cc2)C1=O)=C\c1ccccc1 | -5.0 | 16.0* | 0.0 | -2.7
O=C(CSc1ccc(Cl)cc1)Nc1ccccc1N1CCN(C(=O)c2ccc(Cl)cc2)CC1 | 1.1 | 15.2* | -0.7 | 8.1
CSc1cccc(NC(=O)c2nnn(CC(=O)Nc3cc(C)cc(C)c3)c2N)c1 | -1.0 | 15.9* | 0.6 | -1.4
COC(=O)c1ccc(C23CC4(C2)[C@H](CN(Cc2cccnc2)[C@@H]4c2ccccc2)C3c2ccccc2)cc1 (some centres undefined) | 2.9 | 7.9 | 1.5 | 10.2
Cc1[nH]n(-c2ccccc2)c(=O)c1C=Nc1cccc2cccnc12 | 1.6 | 15.7* | -4.7 | 6.4
CCC(C)(C)c1ccc(OCCCC[n+]2ccccc2)c(C(C)(C)CC)c1 | 6.1 | 15.2* | 2.6 | -1.9
COc1ccc2[nH]c(O)c(N=NC(=O)c3ccc(NS(=O)(=O)c4cccs4)cc3)c2c1 | 0.5 | 16.7* | -0.1 | -23.3
CC(=O)Nc1cccc(-c2ccnc3c2CC(C(=O)NCc2ccc(N(C)C)cc2)O3)c1 (centres undefined) | . | . | . | -21.8
SMILES | PP5 inh | PP1 inh | NR2E3 ag-1 | NR2E3 ag-2
COc1cc(C(=O)NS(=O)(=O)c2ccccc2C)ccc1Cc1cn(C)c2ccc(NC(=O)OC3CCCC3)cc12 | 2.0 | 23.7* | -7.7 | .
COC(=O)Cn1c(=NC(=O)c2sc3ccccc3c2Cl)sc2cc(S(N)(=O)=O)ccc21 | -0.6 | 26.2* | -117.2 | 14.1
O=C(NCc1ccccc1)C(c1ccc(Cl)cc1)N(C(=O)c1csnn1)C1CC1 (centres undefined) | 2.4 | 0.6 | 2.0 | -2.4
CN(C(=O)c1ccc(NC(=O)Cc2ccc(NC(=O)C3CCCN(C(=O)CCc4ccccc4)C3)cc2)cc1)C1CC1 (centres undefined) | 1.2 | -3.5 | 1.6 | -22.9
COCCNc1nc(-c2ccc(Cl)cc2C)c2sccc2n1 | . | . | . | 6.0
COc1ccc(Nc2nccc(-c3cccc(N)c3)n2)cc1 | 2.2 | -1.2 | 3.3 | -29.8
Cn1c(=O)[nH]c(=O)c2c1nc(N1CCC(Cc3ccccc3)CC1)n2Cc1ccccc1 | 3.3 | 8.9 | 1.7 | -2.8
CCOc1ccccc1OC(=O)CN1C(=O)c2ccccc2C1=O | 0.0 | -2.2 | 0.2 | 2.2
COc1ccc(C(=O)Nc2cccc(-c3cc4ccccc4oc3=O)c2)cc1[N+](=O)[O-] | 2.1 | 16.5* | 5.4 | 1.1
Cn1ccc(NC(=O)c2ccc([N+](=O)[O-])cc2)n1 | 2.5 | 0.4 | 3.4 | -19.2
O=C(CSC1=N/C(=C/c2ccco2)C(=O)N1c1ccc(OC(F)F)cc1)NC1CCS(=O)(=O)C1 (centres undefined) | -1.7 | -4.2 | 0.2 | 9.4
C[C@@H]1CN([C@H](C)CO)C(=O)CCCn2nncc2CO[C@H]1CN(C)C(=O)Nc1ccc2c(c1)OCO2 | . | . | . | -34.9
CC(/C=C1\SC(=S)N(CCC(=O)Nc2ccc(O)cc2)C1=O)=C\c1ccccc1 | 1.8 | 15.2* | 0.1 | -11.0
O=C(Nc1nc2ccc(F)cc2s1)C1CCN(S(=O)(=O)c2cc([N+](=O)[O-])ccc2Cl)CC1 | -0.2 | 3.8 | 3.7 | -70.9
CCN(CC)S(=O)(=O)c1ccc(C(=O)Nc2nnc(COC)o2)cc1 | 2.8 | 4.6 | 3.8 | -15.9
O=C(CCN1C(=O)/C(=C/c2ccccc2Cl)SC1=S)Nc1cccnc1 | 4.6 | 15.2* | 0.2 | -1.5
Cc1cc([N+](=O)[O-])nn1Cc1ccc(C(=O)N/N=C/c2ccc(O)cc2O)cc1 | -3.4 | 16.4* | -2.3 | -23.4
CC(OC(=O)c1ccc(NC(=O)CC#N)cc1)C(=O)NC(c1ccccc1)c1ccccc1 (centres undefined) | . | . | . | 6.5
Cc1c(O)cccc1C(=O)N[C@@H](CSc1ccccc1)[C@H](O)CN1C[C@H]2CCCC[C@H]2C[C@H]1C(=O)NC(C)(C)C | 3.1 | 17.3*! | -0.2 | -47.3
CC(=O)c1c(C)nc2ccccc2c1N | 0.7 | -1.1 | -1.4 | 8.4
CCc1cc(C(=O)N=Nc2c(O)[nH]c3ccc([N+](=O)[O-])cc23)c2ccccc2n1 | 0.6 | 16.0* | 1.6 | -24.5
O=C(Nc1ccc(Cl)cc1)C1Cc2c(-c3cccc(F)c3)ccnc2O1 (centres undefined) | . | . | . | -18.2
O=C(CSc1nnc(-c2ccc(F)cc2)c2ccccc12)Nc1cccc(Cl)c1 | -1.8 | 15.7* | 1.0 | -13.1
CCC(=O)Nc1cc2nn(-c3ccc(OC)cc3)nc2cc1C | -0.6 | -3.6 | 1.2 | -120.0
COc1ccc(NC(=O)c2cc(C)cc(C)c2)cc1S(=O)(=O)N1CCCCC1 | 3.2 | 2.6 | 2.2 | -8.9
CC(C)(C)OC(=O)NCc1ccc(CNC(=O)c2nc[nH]c2C(=O)N2CCN(C(=O)OC(C)(C)C)CC2)cc1 | 0.4 | -3.7 | -2.9 | -10.3
CCN1C(=O)[C@H]2[C@@H](c3ccc(-c4ccc(OC)cc4)cc3)N3CCCC[C@@]3(C(=O)OC)[C@H]2C1=O | 3.2 | 1.2 | 3.2 | 9.6

Source: PubChem (The Scripps Research Institute Molecular Screening Center)
